# From ChEMBL document CHEMBL3627613, “4-Aminoquinoline derivatives as novel Mycobacterium tuberculosis GyrB inhibitors: Structural optimization, synthesis and biological evaluation” (Eur J Med Chem, 2015)
# pIC50: −log10 of the molar value.
# Tests used:
# [1] = molecular target: DNA gyrase subunit B (Mycobacterium smegmatis, UniProt P0C559); test: Inhibition of Mycobacterium smegmatis DNA gyrase B expressed in Escherichia coli BL21 (DE3) pLysS cells assessed as reduction in ATPase activity incubated for 100 mins by inorganic phosphate detection assay; parameters: species or system Mycolicibacterium smegmatis
# [2] = test system: Mycobacterium tuberculosis; test: Antimycobacterial activity against Mycobacterium tuberculosis H37Rv assessed as growth inhibition incubated for 7 days by microplate alamar blue assay; assay type: functional; settings: 168 h
# Method in brief: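 M. tuberculosis H37Rv inoculum from fresh LJ medium, resuspended in 7H9 broth (0.1% casitone, 0.5% glycerol, OADC), set to McFarland No. 1 and diluted 1:20. Two-fold serial compound dilutions in 7H9-S, with growth and sterile controls. Incubated 7 days at 37 °C, then alamar blue overnight. MIC is the lowest concentration preventing the blue-to-pink colour change.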
# [3] = molecular target: DNA gyrase subunit A/DNA gyrase subunit B (Mycobacterium tuberculosis (strain ATCC 25618 / H37Rv), UniProt P9WG45+P9WG47); test: Inhibition of DNA gyrase GyrA/GyrB in Mycobacterium tuberculosis incubated for 30 mins assessed as reduction in supercoiling of relaxed relaxed pBR322 DNA by ethidium bromide staining based agarose gel electrophoresis method
# [4] = Cytotoxicity against mouse RAW264.7 cells assessed as inhibition of cell viability at 50 uM incubated for 48 hrs at 37 degC by MTT assay relative to control; assay type: cell-based; settings: read-out: INH
# Method in brief: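 RAW 264.7 mouse macrophages, 5×10^5 cells per well, exposed to compound for 48 h at 37 °C under 5% CO2. MTT added 4 h before the end. Formazan dissolved in DMSO and absorbance read at 560 nm against blank. Triplicates, run twice.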
# Chain of DNA gyrase subunit A/DNA gyrase subunit B (P9WG45 whole entry): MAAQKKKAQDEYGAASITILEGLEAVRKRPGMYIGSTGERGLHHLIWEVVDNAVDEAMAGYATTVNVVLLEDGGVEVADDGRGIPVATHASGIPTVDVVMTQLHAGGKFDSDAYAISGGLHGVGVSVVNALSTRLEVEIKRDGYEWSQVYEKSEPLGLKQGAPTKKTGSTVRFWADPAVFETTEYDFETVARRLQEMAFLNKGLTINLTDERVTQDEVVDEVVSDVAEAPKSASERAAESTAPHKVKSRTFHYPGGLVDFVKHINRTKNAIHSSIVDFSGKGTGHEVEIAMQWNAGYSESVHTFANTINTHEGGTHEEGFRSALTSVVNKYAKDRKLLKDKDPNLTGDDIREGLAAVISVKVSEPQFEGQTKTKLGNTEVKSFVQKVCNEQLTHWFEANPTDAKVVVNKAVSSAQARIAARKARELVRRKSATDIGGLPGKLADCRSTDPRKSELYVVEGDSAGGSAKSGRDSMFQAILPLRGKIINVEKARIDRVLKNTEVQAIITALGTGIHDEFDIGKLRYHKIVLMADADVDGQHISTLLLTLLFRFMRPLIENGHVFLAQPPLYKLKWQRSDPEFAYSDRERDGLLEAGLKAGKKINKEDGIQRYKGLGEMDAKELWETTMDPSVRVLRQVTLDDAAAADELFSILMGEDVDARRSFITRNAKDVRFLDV
# Chain of DNA gyrase subunit A/DNA gyrase subunit B (P9WG47 whole entry): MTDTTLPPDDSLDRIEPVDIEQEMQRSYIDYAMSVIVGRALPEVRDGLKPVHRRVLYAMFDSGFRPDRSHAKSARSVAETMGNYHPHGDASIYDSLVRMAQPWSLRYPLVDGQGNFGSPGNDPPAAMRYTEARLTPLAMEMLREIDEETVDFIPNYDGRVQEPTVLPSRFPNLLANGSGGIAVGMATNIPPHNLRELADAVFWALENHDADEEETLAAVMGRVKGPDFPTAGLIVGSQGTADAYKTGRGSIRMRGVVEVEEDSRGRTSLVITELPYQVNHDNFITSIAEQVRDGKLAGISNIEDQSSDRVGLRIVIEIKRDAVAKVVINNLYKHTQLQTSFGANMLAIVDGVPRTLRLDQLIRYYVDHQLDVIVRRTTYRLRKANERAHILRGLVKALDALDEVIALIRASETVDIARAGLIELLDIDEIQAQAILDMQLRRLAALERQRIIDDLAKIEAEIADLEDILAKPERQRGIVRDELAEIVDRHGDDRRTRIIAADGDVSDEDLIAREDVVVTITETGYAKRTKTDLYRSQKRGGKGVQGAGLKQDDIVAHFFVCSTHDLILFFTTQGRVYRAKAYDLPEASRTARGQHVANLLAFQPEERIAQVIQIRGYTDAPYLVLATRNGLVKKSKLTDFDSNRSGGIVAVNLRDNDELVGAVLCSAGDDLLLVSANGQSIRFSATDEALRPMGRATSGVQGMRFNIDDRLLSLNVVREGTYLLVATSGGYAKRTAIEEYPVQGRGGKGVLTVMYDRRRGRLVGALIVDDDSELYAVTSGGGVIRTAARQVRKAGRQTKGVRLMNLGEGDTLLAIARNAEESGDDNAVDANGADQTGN
# Chain of DNA gyrase subunit B (P0C559 whole entry): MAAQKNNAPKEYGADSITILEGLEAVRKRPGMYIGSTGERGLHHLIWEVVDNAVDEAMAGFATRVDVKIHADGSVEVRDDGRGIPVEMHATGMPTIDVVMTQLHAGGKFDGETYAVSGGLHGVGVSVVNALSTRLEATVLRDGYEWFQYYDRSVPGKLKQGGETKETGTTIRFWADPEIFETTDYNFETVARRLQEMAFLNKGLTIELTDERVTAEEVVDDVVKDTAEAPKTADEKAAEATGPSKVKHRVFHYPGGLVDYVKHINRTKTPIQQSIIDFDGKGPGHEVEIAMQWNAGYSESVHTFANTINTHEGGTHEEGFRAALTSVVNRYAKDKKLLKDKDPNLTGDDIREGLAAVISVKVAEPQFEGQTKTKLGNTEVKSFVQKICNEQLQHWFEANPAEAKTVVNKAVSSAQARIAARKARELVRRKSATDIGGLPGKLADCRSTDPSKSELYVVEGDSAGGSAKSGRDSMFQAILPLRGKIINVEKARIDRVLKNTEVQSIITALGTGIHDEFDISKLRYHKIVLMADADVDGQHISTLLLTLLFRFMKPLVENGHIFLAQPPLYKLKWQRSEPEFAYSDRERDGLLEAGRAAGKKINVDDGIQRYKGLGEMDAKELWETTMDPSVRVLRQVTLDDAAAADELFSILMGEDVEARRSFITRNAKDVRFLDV
compound,measurement,setting,value
CCOC(=O)c1cnc2ccc(F)cc2c1Nc1ccc(OCCCN2CCOCC2)cc1,pIC50,[1],4.77
same,MIC,[2],21.7 µM
same,pIC50,[3],5.12
same,"cytotoxicity at 48 h, 50 µM",[4],44.1%
CCN1CCN(CCCOc2ccc(Nc3c(C(=O)O)cnc4ccc(C(F)(F)F)cc34)cc2)CC1,pIC50,[1],5.10
same,MIC,[2],19.8 µM
same,pIC50,[3],5.45
same,"cytotoxicity at 48 h, 50 µM",[4],13.4%
CCN1CCN(CCCOc2ccc(Nc3c(C(=O)NN)cnc4ccccc34)cc2)CC1,pIC50,[1],4.55
same,MIC,[2],13.9 µM
same,pIC50,[3],4.78
same,"cytotoxicity at 48 h, 50 µM",[4],18.2%
CCOC(=O)c1cnc2ccc(OC)cc2c1Nc1ccc(NCCCN2CCN(CC)CC2)cc1,pIC50,[1],5.02
same,MIC,[2],25.4 µM
same,pIC50,[3],5.07
same,"cytotoxicity at 48 h, 50 µM",[4],21.4%
COc1c(N2C[C@@H]3CCCN[C@@H]3C2)c(F)cc2c(=O)c(C(=O)O)cn(C3CC3)c12 [MOXIFLOXACIN],pIC50,[1],< 4.30
same,MIC,[2],1.26 µM
CCOC(=O)c1cnc2ccccc2c1Nc1ccc(NCCCN2CCOCC2)cc1,pIC50,[1],4.75
same,MIC,[2],14.4 µM
same,pIC50,[3],5.06
same,"cytotoxicity at 48 h, 50 µM",[4],1.82%
NNC(=O)c1cnc2ccccc2c1Nc1ccc(NCCCN2CCOCC2)cc1,pIC50,[1],< 4.30
same,MIC,[2],44.9 µM
same,pIC50,[3],4.64
same,"cytotoxicity at 48 h, 50 µM",[4],6.48%
COc1ccc2ncc(C(=O)O)c(Nc3ccc(OCCCN4CCOCC4)cc3)c2c1,pIC50,[1],4.69
same,MIC,[2],57.1 µM
same,pIC50,[3],4.89
same,"cytotoxicity at 48 h, 50 µM",[4],11.4%
COc1ccc2ncc(C(=O)NN)c(Nc3ccc(NCCCN4CCOCC4)cc3)c2c1,pIC50,[1],4.35
same,MIC,[2],27.8 µM
same,pIC50,[3],4.81
same,"cytotoxicity at 48 h, 50 µM",[4],9.59%
CO[C@H]1/C=C/O[C@@]2(C)Oc3c(C)c(O)c4c(O)c(c(/C=N/N5CCN(C)CC5)c(O)c4c3C2=O)NC(=O)/C(C)=C\C=C\[C@H](C)[C@H](O)[C@@H](C)[C@@H](O)[C@@H](C)[C@H](OC(C)=O)[C@@H]1C [RIFAMPIN],MIC,[2],0.23 µM
CCN1CCN(CCCNc2ccc(Nc3c(C(=O)O)cnc4ccc(OC)cc34)cc2)CC1,pIC50,[1],5.88
same,MIC,[2],3.48 µM
same,pIC50,[3],6.03
same,"cytotoxicity at 48 h, 50 µM",[4],20.1%
CCOC(=O)c1cnc2ccc(F)cc2c1Nc1ccc(NCCCN2CCN(CC)CC2)cc1,pIC50,[1],4.77
same,MIC,[2],13 µM
same,pIC50,[3],5.10
same,"cytotoxicity at 48 h, 50 µM",[4],20.2%
NNC(=O)c1cnc2ccc(F)cc2c1Nc1ccc(NCCCN2CCOCC2)cc1,pIC50,[1],4.73
same,MIC,[2],23.6 µM
same,pIC50,[3],4.98
same,"cytotoxicity at 48 h, 50 µM",[4],29.1%
CCOC(=O)c1cnc2ccc(C(F)(F)F)cc2c1Nc1ccc(NCCCN2CCN(CC)CC2)cc1,pIC50,[1],5.05
same,MIC,[2],1.47 µM
same,pIC50,[3],5.42
same,"cytotoxicity at 48 h, 50 µM",[4],20.1%
CCOC(=O)c1cnc2ccc(OC)cc2c1Nc1ccc(OCCCN2CCN(CC)CC2)cc1,pIC50,[1],4.80
same,MIC,[2],11.6 µM
same,pIC50,[3],5.16
same,"cytotoxicity at 48 h, 50 µM",[4],21.6%
CCOC(=O)c1cnc2ccccc2c1Nc1ccc(OCCCN2CCN(CC)CC2)cc1,pIC50,[1],< 4.30
same,MIC,[2],13.5 µM
same,pIC50,[3],4.62
same,"cytotoxicity at 48 h, 50 µM",[4],21.4%
O=C(O)c1cnc2ccc(F)cc2c1Nc1ccc(NCCCN2CCOCC2)cc1,pIC50,[1],4.82
same,MIC,[2],29.5 µM
same,pIC50,[3],5.35
same,"cytotoxicity at 48 h, 50 µM",[4],13.1%
CCOC(=O)c1cnc2ccccc2c1Nc1ccc(OCCCN2CCOCC2)cc1,pIC50,[1],4.64
same,MIC,[2],28.7 µM
same,pIC50,[3],5.12
same,"cytotoxicity at 48 h, 50 µM",[4],17.7%
O=C(O)c1cnc2ccccc2c1Nc1ccc(NCCCN2CCOCC2)cc1,pIC50,[1],4.95
same,MIC,[2],7.69 µM
same,pIC50,[3],5.25
same,"cytotoxicity at 48 h, 50 µM",[4],0.55%
CCOC(=O)c1cnc2ccccc2c1Nc1ccc(NCCCN2CCN(CC)CC2)cc1,pIC50,[1],4.93
same,MIC,[2],6.77 µM
same,pIC50,[3],5.49
same,"cytotoxicity at 48 h, 50 µM",[4],20.4%
CCOC(=O)c1cnc2ccc(OC)cc2c1Nc1ccc(NCCCN2CCOCC2)cc1,pIC50,[1],4.65
same,MIC,[2],23.4 µM
same,pIC50,[3],5.03
same,"cytotoxicity at 48 h, 50 µM",[4],19.3%
CCOC(=O)c1cnc2ccc(F)cc2c1Nc1ccc(OCCCN2CCN(CC)CC2)cc1,pIC50,[1],4.63
same,MIC,[2],3.25 µM
same,pIC50,[3],4.93
same,"cytotoxicity at 48 h, 50 µM",[4],21.6%
NNC(=O)c1cnc2ccc(C(F)(F)F)cc2c1Nc1ccc(NCCCN2CCOCC2)cc1,pIC50,[1],4.33
same,MIC,[2],25.6 µM
same,pIC50,[3],4.70
same,"cytotoxicity at 48 h, 50 µM",[4],7.94%
CCN1CCN(CCCOc2ccc(Nc3c(C(=O)NN)cnc4ccc(C(F)(F)F)cc34)cc2)CC1,pIC50,[1],4.93
same,MIC,[2],11.5 µM
same,pIC50,[3],5.03
same,"cytotoxicity at 48 h, 50 µM",[4],20.1%
CCN1CCN(CCCNc2ccc(Nc3c(C(=O)NN)cnc4ccc(F)cc34)cc2)CC1,pIC50,[1],5.94
same,MIC,[2],3.3 µM
same,pIC50,[3],6.09
same,"cytotoxicity at 48 h, 50 µM",[4],6.11%
CCOC(=O)c1cnc2ccc(C(F)(F)F)cc2c1Nc1ccc(OCCCN2CCN(CC)CC2)cc1,pIC50,[1],6.01
same,MIC,[2],2.94 µM
same,pIC50,[3],6.16
same,"cytotoxicity at 48 h, 50 µM",[4],27.3%
COc1ccc2ncc(C(=O)NN)c(Nc3ccc(OCCCN4CCOCC4)cc3)c2c1,pIC50,[1],4.98
same,MIC,[2],55.4 µM
same,pIC50,[3],4.98
same,"cytotoxicity at 48 h, 50 µM",[4],6.26%
CCN1CCN(CCCNc2ccc(Nc3c(C(=O)NN)cnc4ccc(OC)cc34)cc2)CC1,pIC50,[1],5.49
same,MIC,[2],13.1 µM
same,pIC50,[3],5.59
same,"cytotoxicity at 48 h, 50 µM",[4],2.56%
O=C(O)c1cnc2ccc(C(F)(F)F)cc2c1Nc1ccc(NCCCN2CCOCC2)cc1,pIC50,[1],5.10
same,MIC,[2],6.59 µM
same,pIC50,[3],5.42
same,"cytotoxicity at 48 h, 50 µM",[4],19.1%
NNC(=O)c1cnc2ccc(F)cc2c1Nc1ccc(OCCCN2CCOCC2)cc1,pIC50,[1],4.68
same,MIC,[2],28.4 µM
same,pIC50,[3],4.67
same,"cytotoxicity at 48 h, 50 µM",[4],13.7%
O=C(O)c1cnc2ccc(F)cc2c1Nc1ccc(OCCCN2CCOCC2)cc1,pIC50,[1],4.50
same,MIC,[2],14.7 µM
same,pIC50,[3],4.77
same,"cytotoxicity at 48 h, 50 µM",[4],10.8%
CCN1CCN(CCCNc2ccc(Nc3c(C(=O)NN)cnc4ccccc34)cc2)CC1,pIC50,[1],4.97
same,MIC,[2],13.5 µM
same,pIC50,[3],5.03
same,"cytotoxicity at 48 h, 50 µM",[4],3.36%
O=C(O)c1cnc2ccc(C(F)(F)F)cc2c1Nc1ccc(OCCCN2CCOCC2)cc1,pIC50,[1],4.56
same,MIC,[2],13.2 µM
same,pIC50,[3],4.84
same,"cytotoxicity at 48 h, 50 µM",[4],22.6%
NNC(=O)c1cnc2ccccc2c1Nc1ccc(OCCCN2CCOCC2)cc1,pIC50,[1],6.01
same,MIC,[2],2.4 µM
same,pIC50,[3],6.14
same,"cytotoxicity at 48 h, 50 µM",[4],44.6%
CCOC(=O)c1cnc2ccc(F)cc2c1Nc1ccc(NCCCN2CCOCC2)cc1,pIC50,[1],4.95
same,MIC,[2],13.4 µM
same,pIC50,[3],5.34
same,"cytotoxicity at 48 h, 50 µM",[4],19.6%
CCN1CCN(CCCOc2ccc(Nc3c(C(=O)O)cnc4ccc(F)cc34)cc2)CC1,pIC50,[1],5.17
same,MIC,[2],6.91 µM
same,pIC50,[3],5.22
same,"cytotoxicity at 48 h, 50 µM",[4],24.2%
CCN1CCN(CCCOc2ccc(Nc3c(C(=O)NN)cnc4ccc(OC)cc34)cc2)CC1,pIC50,[1],4.90
same,MIC,[2],11.6 µM
same,pIC50,[3],5.23
same,"cytotoxicity at 48 h, 50 µM",[4],2.72%
CCOC(=O)c1cnc2ccc(C(F)(F)F)cc2c1Nc1ccc(NCCCN2CCOCC2)cc1,pIC50,[1],5.18
same,MIC,[2],49.8 µM
same,pIC50,[3],5.51
same,"cytotoxicity at 48 h, 50 µM",[4],20.2%
NNC(=O)c1ccncc1 [ISONIAZID],MIC,[2],0.66 µM
CO[C@@H]1[C@@H](OC(N)=O)[C@@H](O)[C@H](Oc2ccc3c(O)c(NC(=O)c4ccc(O)c(CC=C(C)C)c4)c(=O)oc3c2C)OC1(C)C [NOVOBIOCIN],MIC,[2],> 200 µM
